The values below come from the array DNA melting data of Ke et al. (doi:10.1101/2024.01.08.574731).

Data set [1] is described as follows: melting temperature; fluorescence melt of hairpins on a sequencing array, two-state fit, raised by 9.35 °C to match UV melts. As to conditions: sodium 0.088 M. Put shortly: (§1)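 Bootstrapped two-state fits yielded melting temperature and folding enthalpy for library hairpins. Cy3 fluorescence, with annealed Cy3 and quencher oligos, was imaged on a sequenced MiSeq flow cell in 50 mM Na-HEPES pH 8.0, 25 mM NaCl in 2.5 °C steps up to 60 °C, and normalised to pre-quench Cy3 and to control constructs. Four replicates were combined by inverse variance, and fitted temperatures were raised by 9.35 °C to match UV melts.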

Data set [2] in a line: folding enthalpy; higher = less favourable; fluorescence melt of hairpins on a sequencing array, two-state fit. As to conditions: sodium 0.088 M. Put shortly: as §1

For the sequence GGGATCACGAAAGTGCCC (((..(((....)))))), the Tm in data set [1] worked out at 39.3 °C. Also, the folding enthalpy in data set [2] was -15.3 kcal/mol.

GGGATCGAAAGATAACCC ((((((....)))..))): the Tm in data set [1] amounted to 34.9 °C. Besides, the folding enthalpy in data set [2] is -19.4 kcal/mol.

GGGATCGAAAGATCACCC ((((((....)))..))): in data set [1], the Tm was determined as 51.1 °C. Besides, in data set [2], the folding enthalpy is -13.4 kcal/mol.

Regarding GGGATCGAAAGATGCCC ((((((....))).))), the Tm in data set [1] came to 50.3 °C. The folding enthalpy in data set [2] is -46.8 kcal/mol.

Take GGGATCGAAAGATGGCCC ((((((....)))..))): the Tm in data set [1] turned out to be 33.5 °C. For the same sequence, the folding enthalpy in data set [2] was -13.8 kcal/mol.

On to GGGATCGCGAAAGCGCCC (((..(((....)))))), for which the Tm in data set [1] was found to be 40.6 °C. Also, the folding enthalpy in data set [2] was -13.8 kcal/mol.

In the case of GGGATCGGAAACGGTCCC ((((.((....)).)))), the Tm in data set [1] came to 57.8 °C. In addition, in data set [2], the folding enthalpy was -47.5 kcal/mol.

As to GGGATGGCGAAAGCCCCC (((..(((....)))))), the Tm in data set [1] amounted to 47.3 °C. Also, in data set [2], the folding enthalpy is -15.7 kcal/mol.

In the case of GGGATGGGAAACCATCTC (.(((((....))))).), in data set [1], the Tm came out at 49.9 °C. For the same sequence, the folding enthalpy in data set [2] was -24.5 kcal/mol.

For GGGATGGGAAACCGTCCC ((((.((....)).)))), the Tm in data set [1] was determined as 56.5 °C. In addition, the folding enthalpy in data set [2] was -50.5 kcal/mol.

GGGATTCCGAAAGGACCC (((..(((....)))))): in data set [1], the Tm was 40.3 °C. Also, in data set [2], the folding enthalpy was -16 kcal/mol.

As for GGGATTCGAAAGAAGCCC (((.(((....))).))), in data set [1], the Tm is 63.5 °C. In addition, the folding enthalpy in data set [2] was -34.7 kcal/mol.

GGGATTGGAAACAACCCC (((.(((....))).))): the Tm in data set [1] is 42.4 °C. The folding enthalpy in data set [2] is -28 kcal/mol.

As for GGGATTGGAAACAGTCCC ((((.((....)).)))), in data set [1], the Tm was 48.8 °C. The folding enthalpy in data set [2] was -31.5 kcal/mol.

For the sequence GGGCAAGGAAACTTACCC (((.(((....))).))), the Tm in data set [1] stood at 38.9 °C. The folding enthalpy in data set [2] is -29.2 kcal/mol.

With GGGCACACGAAAGTGCCC (((..(((....)))))), the Tm in data set [1] was found to be 67.3 °C. In data set [2], the folding enthalpy is -30.4 kcal/mol.

GGGCACGAAAGTGACCC ((((((....))).))): in data set [1], the Tm was determined as 66.8 °C. Further, in data set [2], the folding enthalpy is -13.2 kcal/mol.

Turning to GGGCACGAAAGTGACCCC ((((((....)))..))), the Tm in data set [1] turned out to be 68.5 °C. The folding enthalpy in data set [2] was -10.3 kcal/mol.

For GGGCACGAAAGTGAGCCC ((((((....)))..))), in data set [1], the Tm was found to be 56.7 °C. The folding enthalpy in data set [2] was -32.9 kcal/mol.

As for GGGCACGAAAGTGCTCCC ((((((....)))..))), in data set [1], the Tm is 53.1 °C. Besides, the folding enthalpy in data set [2] is -9.92 kcal/mol.

For the sequence GGGCACGAAAGTGTCCC ((((((....))).))), the Tm in data set [1] is 65.1 °C. Moreover, the folding enthalpy in data set [2] is -16.5 kcal/mol.

With GGGCACGAAAGTGTCCCC ((((((....)))..))), the Tm in data set [1] came to 65.1 °C. The folding enthalpy in data set [2] was -12 kcal/mol.

GGGCAGGCGAAAGCCCCC (((..(((....)))))): the Tm in data set [1] worked out at 46 °C. In data set [2], the folding enthalpy was -14.5 kcal/mol.

With GGGCAGGGAAACCCACCC (((..((....))..))), in data set [1], the Tm is 34.8 °C. Further, the folding enthalpy in data set [2] was -24.5 kcal/mol.

In the case of GGGCAGGGAAACTTGCCC (((((.(....).))))), in data set [1], the Tm is 55.9 °C. Moreover, in data set [2], the folding enthalpy was -47.7 kcal/mol.

Turning to GGGCAGTCGAAAGACCCC (((..(((....)))))), in data set [1], the Tm was 41.7 °C. The folding enthalpy in data set [2] was -21.6 kcal/mol.

Regarding GGGCATCGAAAGATTCCC (((.(((....))).))), the Tm in data set [1] is 47.5 °C. Besides, the folding enthalpy in data set [2] is -27.7 kcal/mol.

For the sequence GGGCATTCGAAAGAACCC (((..(((....)))))), the Tm in data set [1] is 29.5 °C. For the same sequence, the folding enthalpy in data set [2] was -14.2 kcal/mol.

As to GGGCCAACGAAAGTTCCC (((..(((....)))))), the Tm in data set [1] was 30.4 °C. Moreover, in data set [2], the folding enthalpy is -14.4 kcal/mol.

As to GGGCCACGAAAGTGACCC (((.(((....))).))), the Tm in data set [1] came to 64.4 °C. The folding enthalpy in data set [2] is -40.5 kcal/mol.

As for GGGCCAGGAAACCAGCCC ((((..(....)..)))), in data set [1], the Tm was found to be 43.9 °C. Moreover, the folding enthalpy in data set [2] was -26.8 kcal/mol.

As to GGGCCAGGAAACTGGTCC ((.((((....)))).)), the Tm in data set [1] is 61.9 °C. In data set [2], the folding enthalpy was -35 kcal/mol.

For GGGCCCCGAAAGGGTCCC (((.(((....))).))), in data set [1], the Tm turned out to be 65.2 °C. Moreover, the folding enthalpy in data set [2] was -27.4 kcal/mol.

On to GGGCCCGAAAGGGTACCC ((((((....)))..))), for which the Tm in data set [1] turned out to be 57.3 °C. In addition, the folding enthalpy in data set [2] was -15.1 kcal/mol.

As for GGGCCGGCGAAAGCCCCC (((..(((....)))))), the Tm in data set [1] stood at 51 °C. In addition, the folding enthalpy in data set [2] was -11.2 kcal/mol.

As for GGGCCTCGAAAGAGTCCC (((.(((....))).))), the Tm in data set [1] came out at 54.2 °C. In data set [2], the folding enthalpy is -40.7 kcal/mol.

For the sequence GGGCGACCGAAAGGTCCC (((..(((....)))))), in data set [1], the Tm is 49.8 °C. For the same sequence, the folding enthalpy in data set [2] was -13 kcal/mol.
